EBNA-1 inhibitor: EBNA-1 DNA-binding inhibitors, primary screen, biochemical, fluorescence polarization; AID 1950, 2009; inhibition, % at 14.8 µM; hit rate 0.34% among 300,000; in the data active = inhibition above about 28%
HCV NS3 hel inh: inhibitors of HCV NS3 helicase, primary screen, biochemical, Cy5 molecular beacon fluorescence; NS3 helicase DNA unwinding; Hepatitis C virus NS3 helicase; inhibition, % at 10.9 µM; hit rate 0.56% among 290,000;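 active = inhibition above the mean of all tested compounds plus 3 SD, set per campaign, cut at about 35% in these data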;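 note: 0% = DMSO wells and 100% = thioflavine S control wells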
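Test system: hepatitis C virus NS3 helicase domain fragment enzyme. Also added: annealed dual-labelled DNA beacon duplex, ATP-started. Timing: 60 min unwinding reaction at 25 °C after ATP addition. Technique: Cy5 fluorescence. Measure: % inhibition of unwinding.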
PP1 counter: PP1-alpha phosphatase inhibitors, primary screen, counter-screen for PP5 inhibitor project, biochemical, fluorescence, OMFP substrate, single point; hit rate 0.9% among 320,000; AID 2235, 2010; purified PP1alpha; inhibition, % at 6.7 µM; Serine/threonine-protein phosphatase PP1-alpha catalytic subunit (Homo sapiens), P62136;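 active = inhibition above the mean inhibition of all tested compounds plus 3 SD, computed separately for each screening campaign, cut at about 15% in these data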
ZTA DNA inh: blocks Epstein-Barr virus ZTA, an EBNA-1 counter-screen; P03206; ZTA-DNA binding, fluorescence polarization; inhibition, % at 11 µM; hit rate 0.15% among 320,000; AID 2234; in the data active = inhibition above about 33%
Target sequence (P03206 whole entry, looked up): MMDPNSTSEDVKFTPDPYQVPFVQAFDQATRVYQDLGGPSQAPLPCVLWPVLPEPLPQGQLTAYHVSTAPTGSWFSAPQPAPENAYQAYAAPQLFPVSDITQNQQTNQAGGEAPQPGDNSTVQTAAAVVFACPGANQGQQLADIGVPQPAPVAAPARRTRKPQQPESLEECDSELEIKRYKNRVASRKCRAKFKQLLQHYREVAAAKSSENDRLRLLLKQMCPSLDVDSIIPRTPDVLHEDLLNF
HCV core dimer: inhibitors of HCV core protein dimerization, primary screen, biochemical, TR-FRET, high-throughput; TR-FRET GST/Flag-core106 dimerization, 1536-well; inhibition, % at 5 µM; hit rate 0.33% among 300,000; AID 1899, 2009;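 active = inhibition above the mean of all tested compounds plus 3 SD, set per screening campaign, cut at about 45% in these data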
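System – GST-tagged and Flag-tagged HCV core protein residues 1-106 · Repeats – one well for each compound · Technique – TR-FRET 671 and 617 nm emission · Doses – one concentration, 5 µM, in 0.5% DMSO · Times – 4 h, 22.5 °C incubation · Also added – Eu donor and XL665 acceptor anti-tag antibodies · Measure – percent inhibition of core106 dimerization signal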
PP1 confirm: PP1 phosphatase inhibitors, confirmation, biochemical, fluorescence, OMFP substrate, triplicate; shares compounds with PP1 counter; purified PP1alpha; inhibition, % at 6.7 µM; hit rate 52% among 1,900;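 active = mean PP1 inhibition above a set limit taken from the earlier primary screen, cut at about 15% in these data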
PP5 counter: PP5 phosphatase inhibition by PP1 hits, confirmation, counter-screen for PP1 inhibitor project, biochemical, fluorescence, triplicate. purified PP5c, OMFP fluorescence. hit rate 4% among 1,900. AID 2360, 2010. shares compounds with PP1 counter. inhibition, % at 6.7 µM;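 active = mean PP5 inhibition over triplicate wells above about 9.5% taken from the earlier PP1 screen, limit read from the data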
Starred values were filed as active, the others as inactive; . = not tested or not shown. A selection: hits, their analogues and other compounds. The true share with any hit is near 1.9%.

SMILES	EBNA-1 inhibitor	HCV NS3 hel inh	PP1 counter	ZTA DNA inh	HCV core dimer	PP1 confirm	PP5 counter
S=c1[nH]nc(-c2cc(-c3ccccc3)n[nH]2)n1/N=C/c1ccc(Br)s1	3	19	28*	-1	12	33*	-2
CCCCCN(C(=O)CCC(=O)OCC(=O)N1CCC(C)CC1)c1c(N)n(CCCC)c(=O)[nH]c1=O	5	.	-4	10	-1	.	.
Cc1noc(/C=C/c2ccco2)c1S(=O)(=O)N1CCC(C(=O)NC(C)c2ccccc2)CC1 (stereo not given)	-9	1	5	-4	24	.	.
Cc1cc2c(cc1C)CN(c1ccccc1)C2	-1	1	7	10	28	.	.
CC(=O)c1ccc(N(CC(=O)NC2CCCCC2)C(=O)c2csnn2)cc1	6	4	-3	12	-2	.	.
COCc1nnc(NC(=O)c2ccc(S(=O)(=O)N(C)c3ccccc3)cc2)o1	6	-2	22*	-1	-2	6	-3
CCC(c1nnc(SCC(=O)Nc2ccc(C(=O)N(C)C)cc2)n1Cc1ccccc1)N(C)C (stereo not given)	-2	7	-3	1	0	.	.
COc1cccc(NC(=O)c2cc(-c3ccco3)nc3ccccc23)c1	3	.	18*	-10	11	3	0
NC(=O)[C@H]1CC2(CC(c3cccc(NC(=O)CC(c4ccccc4)c4ccccc4)c3)=NO2)CN1C(=O)CC(c1ccccc1)c1ccccc1 (stereo not given in full)	7	.	22*	5	26	29*	12*
CCCCCCOc1ccc(/C(C)=N/NC2=NCCN2)cc1[N+](=O)[O-]	8	-52	20*	14	-14	9	2
c1ccc(Nc2nc(-c3ccccn3)cs2)cc1	-11	9	50*	-2	-9	46*	3
NC(=NCCCCCCN=C(N)/N=C(\N)Nc1ccc(Cl)cc1)/N=C(\N)Nc1ccc(Cl)cc1	2	-58	20*	13	-16	5	0
O=C(COc1ccccc1)Nc1nnc(-c2ccccc2Cl)o1	9	26	23*	-3	-1	20*	-5
O=C(NC1CCCC1)C(c1cccs1)N(CC1CCCO1)C(=O)Cc1cccs1 (stereo not given)	-2	-1	3	1	7	.	.
C=CCN1C(=O)c2ccc(C(=O)N(C)CC(=O)Nc3ccccc3C(F)(F)F)cc2C1=O	1	-1	-3	21	-3	.	.
O=C(CCl)N1CCCC1c1ccc2c(c1)OCCO2 (stereo not given)	-3	-1	-4	3	3	.	.
COCCNc1oc(/C=C/c2ccccc2)nc1C#N	4	-7	-1	-10	-1	.	.
O=C(Cc1ccc(S(=O)(=O)N2CCOCC2)s1)N(Cc1ccccc1)c1ccccc1	4	.	58*	-7	1	4	-2
Cc1onc(-c2ccccc2)c1C(=O)Nc1sc2c(c1C#N)CCC2	5	7	2	4	15	.	.
O=C(Nc1nnc(-c2ccccn2)o1)c1cccc(Cl)c1	-8	5	25*	-3	-1	5	-3
c1ccc(CNc2nc(-c3ccccc3)nc3ccccc23)cc1	-7	-13	8	-12	11	.	.
CC(C)(CS(=O)(=O)[O-])NC(=O)CC[N+](C)(C)CCO	5	22	70*	15	-484	56*	-4
CCCCN(CC)S(=O)(=O)c1ccc(C(=O)Nc2nnc(CSC)o2)cc1	-15	25	29*	1	5	20*	-1
CCCCC(=O)NC(c1ccccc1Cl)c1ccc2cccnc2c1O (stereo not given)	1	-5	27*	-3	0	19*	-4
Cc1ccccc1C(=O)NNC(=O)C1CCN(C(=O)Nc2ccccc2)CC1	1	.	-7	6	-2	.	.
Cc1cccc(N2CCN(S(=O)(=O)c3cc4c(cc3Cl)NC(=O)CO4)CC2)c1C	-4	-13	5	-9	17	.	.
CCOc1ccc(NC(=O)c2ccc(NC(=O)c3ccc(CN4CCOCC4)cc3)cc2)cc1	-18	7	22*	2	6	41*	-6
COc1ccccc1/C=C1\SC(=S)N(CCC(=O)Nc2ccc(C(=O)O)c(O)c2)C1=O	19	3	27*	12	9	14	1
